Measurements: the EternaBench riboswitch data

Tested on: MS2 coat protein
Experiment: apparent Kd, MS2 coat protein; higher = weaker binding; RNA-MaP array; FMN 200 µM where present
How it was run: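 Stalled E. coli RNA polymerase transcribed the designs on Illumina sequencing-chip clusters. SNAP-549-labelled MS2 coat protein was titrated from 0.7 or 1.5 nM, doubling to 3 µM, without and then with constant ligand, in 100 mM Tris-HCl pH 7.5, 80 mM KCl, 4 mM MgCl2, BSA, DTT, yeast tRNA and Tween-20. Per-cluster binding curves were fitted to green signal normalised to red-channel RNA signal and control-cluster median Fmax. The apparent Kd is the median of the filtered fits.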

[1] = designed as: OFF switch for flavin mononucleotide, no ligand
[2] = ligand present: flavin mononucleotide, designed as: OFF switch for flavin mononucleotide
[3] = designed as: ON switch for flavin mononucleotide, no ligand
[4] = ligand present: flavin mononucleotide, designed as: ON switch for flavin mononucleotide

## GGAUAGGACAGAGGAUAUACGUGCUAGAGAUACUAGCAAAAUUUCCUCACAUGAGGAUCACCCAUGUAGAAGGCUGUCCUAUCA
[1]
  apparent Kd: 16.7 nM
[2]
  apparent Kd: 380 nM

## GGAUAGGACAGAGGAUAUACGUGCUAGAGAUACUAGCAAAAUUUCCUGACAUGAGGAUCACCCAUGUAGAAGGCUGUCCUAUCG
[1]
  apparent Kd: 7.22 nM
[2]
  apparent Kd: 15.5 nM

## GGAUAGGACAGAGGAUAUACGUGCUAGAGAUACUAGCAAAUUUUCCUCACAUGAGGAUCACCCAUGUAGAAGGCUGUCCUAUCG
[1]
  apparent Kd: 24.6 nM
[2]
  apparent Kd: 511 nM

## GGAUAGGACAGAGGAUAUACGUGCUUGAGAUACUAGCAAAAUUUCCUCACAUGAGGAUCACCCAUGUAGAAGGCUGUCCUAUCG
[1]
  apparent Kd: 20.2 nM
[2]
  apparent Kd: 436 nM

## GGAUAGGACAGAGGAUAUAGGUGCUAGAGAUACUAGCAAAAUUUCCUCACAUGAGGAUCACCCAUGUAGAAGGCUGUCCUAUCG
[1]
  apparent Kd: 11.5 nM
[2]
  apparent Kd: 25.4 nM

## GGAUAGGACAGAGGAUAUUCGUGCUAGAGAUACUAGCAAAAUUUCCUCACAUGAGGAUCACCCAUGUAGAAGGCUGUCCUAUCG
[1]
  apparent Kd: 5.37 nM
[2]
  apparent Kd: 10.3 nM

## GGAUAGUACAGAGGAUAUACGUGCUAGAGAUACUAGCAAAAUUUCCUCACAUGAGGAUCACCCAUGUAGAAGGCUGUCCUAUCG
[1]
  apparent Kd: 5.94 nM
[2]
  apparent Kd: 51.8 nM

## GGAUAGUGAGGAUAUGCAUACGGUGUAAGUCCCAGAUCGAAACAUGAGGAUCACCCAUGUAGAAGGCGCAAAAC
[1]
  apparent Kd: 23.6 nM
[2]
  apparent Kd: 75.5 nM

## GGAUAUGACAGAGGAUAUACGUGCUAGAGAUACUAGCAAAAUUUCCUCACAUGAGGAUCACCCAUGUAGAAGGCUGUCCUAUCG
[1]
  apparent Kd: 16.3 nM
[2]
  apparent Kd: 275 nM

## GGAUCGAAUGUGAGGAUAUACCUAUGGAAACAUAGGUAGAAGGCACAUGAGGAUCACCCAUGUUCCUACGGUCC
[1]
  apparent Kd: 92.2 nM
[2]
  apparent Kd: 577 nM

## GGAUCGAGUGUGAGGAUAUGCUGGUCCUUGGAUCAGCAGAAGGCACAUGAGGAUCACCCAUGUGUUCCCGGUCC
[1]
  apparent Kd: 48.9 nM
[2]
  apparent Kd: 577 nM

## GGAUCGAUGUAGAAGGCUGUCCUAAAAUAGGACAGAGGAUAUACAUGAGGAUCACCCAUGUACUCCUUUAAAACGAUCCAAAUA
[1]
  apparent Kd: 5.44 nM
[2]
  apparent Kd: 7.59 nM

## GGAUGACAAAGUCAUCCAAAUCGAACAUGAGGAUCACCCAUGUAGGAUAUGCUACACAAAGUGUAGCAGAAGGACAUGUGCUUU
[1]
  apparent Kd: 42.2 nM
[2]
  apparent Kd: 258 nM

## GGAUGACAAAGUCAUCCAUAACGAACAUGAGGAUCACCCAUGUAGGAUAUGCUUCUCAAAGAGAAGCAGAAGGACAUGUGCCUU
[1]
  apparent Kd: 36.7 nM
[2]
  apparent Kd: 258 nM

## GGAUGACAAAGUCAUCCUUAACGAACAUGAGGAUCACCCAUGUAGGAUAUGCUACUCAAAGAGUAGCAGAAGGACAUGUGCCUU
[1]
  apparent Kd: 35 nM
[2]
  apparent Kd: 242 nM

## GGAUGAGAAACUCAUCCAAUACGAACAUGAGGAUCACCCAUGUAGGAUAUGCUACUCAAAGAGUAGCAGAAGGACAUGUGUCUU
[1]
  apparent Kd: 27.4 nM
[2]
  apparent Kd: 159 nM

## GGAUUUUCUGAGGAUAUUGCAUCACCCGAUUUAUAAGAAGGCAGAACAUGAGGAUCACCCAUGUGGGUCUCCAG
[1]
  apparent Kd: 28.6 nM
[2]
  apparent Kd: 58 nM

## GGCAAUAACGAGGAUAUCGUAUCGGAAACGAUACGAGAAGGUGUAACAUGAGGAUCACCCAUGUUCCUUAAGCC
[1]
  apparent Kd: 24.9 nM
[2]
  apparent Kd: 26.6 nM

## GGCAUGCAAAUAAAACAUGAGGAUCACCCAUGUGAGUCUCAUGAGGAUAUGCAGGUCAAAGACUUGCAGAAGGCAUGGCGUGCC
[3]
  apparent Kd: 1950 nM
[4]
  apparent Kd: 132 nM

## GGCAUGUGGGCAGGAUAUAACUCGGUCUCUAGGUUAGAAGGGCCACACAUGAGGAUCACCCAUGUCGACCAGGCAGUCCUCCCU
[1]
  apparent Kd: 26.2 nM
[2]
  apparent Kd: 60.5 nM

## GGCGAACAGGCUAACAUGAGGAUCACCCAUGUGGACUCAUGGUAGGAUAUCGGGAAGGAGGAAACCGAGAAGGGCCGGUGAGCU
[3]
  apparent Kd: 67.7 nM
[4]
  apparent Kd: 26.3 nM

## GGCGAACAGGCUAACAUGAGGAUCACCCAUGUGGACUCAUGGUAGGAUAUGCUCAUCAAAGAUGAGCAGAAGGGCCGGUGAGCC
[3]
  apparent Kd: 54.8 nM
[4]
  apparent Kd: 463 nM

## GGCGGUCGGGAGGAUAUUCGGGCUGUUUGGCUUGGAGAAGGCUCGACAUGAGGAUCACCCAUGUUGGUGUUCUU
[1]
  apparent Kd: 387 nM
[2]
  apparent Kd: 40.8 nM

## GGCGGUUUGGCAGGAUAUCGGAAACAGACCAAACGAGAAGGGCCUACAUGGCAAUGCGAAAGCAGACAUGAGGAUCACCCAUGU
[3]
  apparent Kd: 84.9 nM
[4]
  apparent Kd: 72.2 nM

## GGCUAACGGGCUAACAUGAGGAUCACCCAUGUGGACUCAUGGUAGGAUAUGCUGUACAAAGUACAGCAGAAGGGCCGGUGAGCC
[3]
  apparent Kd: 128 nM
[4]
  apparent Kd: 978 nM

## GGCUACGUUUCGUAGCAGCUAGGUGAGGAUAUUCAAUUUUUCACAUGAGGAUCACCCAUGUAUGUGAAGAAGGCGCCUAGAAAC
[3]
  apparent Kd: 11.2 nM
[4]
  apparent Kd: 5.14 nM

## GGCUACGUUUCGUAGCAGUGUCAUCGAGAAGGCCCUGACAUGAGGAUCACCCAUGUUGUUACAUGGGAGGAUAUCGAUGAUACU
[3]
  apparent Kd: 13.3 nM
[4]
  apparent Kd: 5.12 nM

## GGCUCGCAGCUAGGAUAUGGGCGGUCACAUGAGGAUCACCCAUGUCAACAUCAAAACCAGAUUAACCAGAAGGAGCUGCGGGUU
[3]
  apparent Kd: 33.5 nM
[4]
  apparent Kd: 739 nM

## GGCUGCGAUGUGAAGGAUAUCCGCGUCUGGACAUGAGGAUCACCCAUGUAUGCUUGGAUCAUGCCGGAGAAGGUCACGAAUGAUU
[3]
  apparent Kd: 38 nM
[4]
  apparent Kd: 16.6 nM

## GGCUGGUGACAGCAUCCAUCAAAACAUGAGGAUCACCCAUGUAGAAGGCUGUACGGUUACCGUACAGAGGAUAUACAAUGAUGC
[1]
  apparent Kd: 13.7 nM
[2]
  apparent Kd: 28.5 nM

## GGGAAGUGAGGAUAUGCUGCUCGUCACUUGCGUGAUGAGUAGCAGAAGGUACAUGAGGAUCACCCAUGUAAAGA
[1]
  apparent Kd: 29.5 nM
[2]
  apparent Kd: 20.7 nM

## GGGAAUAAACCCGUCUCCGCUCAACCAGAAGGGCACGAUAAUAUUACAUGAGGAUCACCCAUGUUGCAGGAUAUGGUGAGCCUC
[3]
  apparent Kd: 191 nM
[4]
  apparent Kd: 52.9 nM

## GGGACACAUGAGGAUCACCCAUGUGAGGAUAUGUUAGUUUCGGCCAAAGCCGAAAUUAACAGAAGGCACAUACC
[1]
  apparent Kd: 36.7 nM
[2]
  apparent Kd: 49 nM

## GGGACUCAAAGAGUACCAAUACGAACAUGAGGAUCACCCAUGUAGGAUAUGCUACUCAAAGAGUAGCAGAAGGACAUGUGCCUA
[1]
  apparent Kd: 15.3 nM
[2]
  apparent Kd: 82.2 nM

## GGGACUCUAGAAGAGCUGUCGACAUAGGAUAUGAUGUGCGACAUGAGGAUCACCCAUGUAACGAAUUAGAAGGGUGUAGGCAUG
[3]
  apparent Kd: 228 nM
[4]
  apparent Kd: 114 nM

## GGGAGACAUGAGGAUCACCCAUGUGAAAACGUGCGAGGAUAUGUAUGGAAACCAUACUGUACAGAAGGCGUUUGUC
[3]
  apparent Kd: 50.2 nM
[4]
  apparent Kd: 47.7 nM

## GGGAGACAUGAGGAUCACCCAUGUGAAAACGUGGCAGGAUAUCCAUGGAAACCAUACUGUGGAGAAGGGCCUUGUC
[3]
  apparent Kd: 77.9 nM
[4]
  apparent Kd: 40.5 nM

## GGGCAAUUAGGAUAUACAUGAGGAUCACCCAUGUGGAAGCCCGGACAGGUAAUCCACUGUAGAAGGGAUUGCCA
[1]
  apparent Kd: 12 nM
[2]
  apparent Kd: 13.3 nM

## GGGCAAUUAGGAUAUACAUGAGGAUCACCCAUGUGGAAGCCCGGACAGGUAAUCCACUGUAGAAGGGAUUGCGG
[1]
  apparent Kd: 14.8 nM
[2]
  apparent Kd: 15 nM

## GGGCCCGGUGUGAGGAUAUGCUCGGGUAAACUCGGGCAGAAGGCACAUGAGGAUCACCCAUGUAAGCCGGGCCC
[1]
  apparent Kd: 13.8 nM
[2]
  apparent Kd: 14.6 nM

## GGGCCGAAAGGCCCGCGGGCCCGGCAGGAUAUACAUGAGGAUCACCCAUGUCCGGCGAAAGCCGGGUAGAAGGGCCGGGCCCGC
[1]
  apparent Kd: 4.98 nM
[2]
  apparent Kd: 5.29 nM

## GGGCCGAUAGGAUAUACAUGAGGAUCACCCAUGUAUGCUUAGAAGCGGCAAUCCUUAUGUAGAAGGGUCAGGCU
[1]
  apparent Kd: 37.1 nM
[2]
  apparent Kd: 33.4 nM

## GGGCGGAAUACAUGAGGAUCACCCAUGUCAGAAAGGGUAAUCAGAAGGUACUAUUAGAGAAAGAGUAAGGAUAUGAAUCCGCCC
[3]
  apparent Kd: 906 nM
[4]
  apparent Kd: 158 nM

## GGGCUCAUCGAGAAGGCCUCAACAUGAGGAUCACCCAUGUUGUAAUAUGGGAGGAUAUCGAUGAUACAGCUACGUUUCGUACCC
[3]
  apparent Kd: 18 nM
[4]
  apparent Kd: 6.25 nM

## GGGUACAUCGGAGGAUAUCAUGUAAAUACAUGAGGAUCACCCAUGUCGAUGGAGACAUCGAAGAUUGAGAAGGCCGAUGUACCG
[3]
  apparent Kd: 16.8 nM
[4]
  apparent Kd: 5.6 nM

## GGGUACAUCGGAGGAUAUCAUGUAAAUACAUGAGGAUCACCCAUGUCGAUGGAGACAUCGGAGAUUGAGAAGGCCGAUGUACGG
[3]
  apparent Kd: 160 nM
[4]
  apparent Kd: 9.04 nM

## GGGUACAUCGGAGGAUAUCAUGUAAAUACAUGAGGAUCACCCAUGUCGCUGGAGACAUCGGAGAUUGAGAAGGCCGAUGUACCG
[3]
  apparent Kd: 26.6 nM
[4]
  apparent Kd: 303 nM

## GGGUACAUCGGAGGAUAUCAUGUAAGUACAUGAGGAUCACCCAUGUCGAUGGAGACAUCGGAGAUUGAGAAGGCCGAUGUACCG
[3]
  apparent Kd: 152 nM
[4]
  apparent Kd: 8.71 nM

## GGGUACAUCGGAGGAUAUGAUGUAAAUACAUGAGGAUCACCCAUGUCGAUGGAGACAUCGGAGAUUGAGAAGGCCGAUGUACCG
[3]
  apparent Kd: 88.2 nM
[4]
  apparent Kd: 32.2 nM

## GGGUACAUCGGAGGAUAUUAUGUAAAUACAUGAGGAUCACCCAUGUCGAUGGAGACAUCGGAGAUUGAGAAGGCCGAUGUACCG
[3]
  apparent Kd: 119 nM
[4]
  apparent Kd: 8.94 nM

## GGGUACUUCGGAGGAUAUCAUGUAAAUACAUGAGGAUCACCCAUGUCGAUGGAGACAUCGGAGAUUGAGAAGGCCGAUGUACCG
[3]
  apparent Kd: 171 nM
[4]
  apparent Kd: 9.34 nM

## GGGUGCUCACCGCCUUAACAUGAGGAUCACCCAUGUGGAGUGCAGGAUAUACGUUUCUAUCAUACGUAGAAGGGCACCGCGCAG
[1]
  apparent Kd: 5.59 nM
[2]
  apparent Kd: 5.03 nM

## GGGUUGUGAGGAUAUUAGUUGUACGUCAAUAGACGUAUGGGUGAGAAGGCACAUGAGGAUCACCCAUGUUCCUG
[2]
  apparent Kd: 126 nM

## GGGUUGUGAGGAUAUUAGUUGUACGUCAAUAGACGUGUGGGUGAGAAGGCACAUGAGGAUCACCCAUGUUCCUG
[1]
  apparent Kd: 181 nM
[2]
  apparent Kd: 169 nM

## GGUACACAUGAGGAUCACCCAUGUCGUAUGACAUGAGGAUAUGUACAGACUUCGGUCUGUACAGAAGGCAUGUGUC
[3]
  apparent Kd: 28.1 nM
[4]
  apparent Kd: 445 nM
